# TRPN1 ag = zebrafish TRPN1 (NompC) channel agonism. HEK293 zebrafish TRPN1-YFP, Fluo-8 calcium fluorescence; 100% = response to 87 µM carbachol. activation, % at 3 µM. AID 1424. 220,000 tested, 0.18% active;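 active = activation above its plate's cutoff, the mean activation of test wells on that plate plus 3 SD, cut at about 19% in these data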;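 also: 0% = DMSO alone and 100% = 87 µM carbachol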
#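 System: zebrafish TRPN1-YFP in HEK293 cells / Dosing: 3 µM single point / Timing: dye loading 1 h at 37 °C, then 30 min room temperature / Signal: Fluo-8 calcium fluorescence, excitation 470-495 nm, emission 515-575 nm / Read-out basis: percent activation from peak over basal fluorescence ratio, control-normalized / Control set: high carbachol 87 µM, low DMSO alone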
# CHO parental Ca = counter-screen: ATP calcium response change in parental CHO cells. inhibition, % at 5.6 µM. parental CHO-K1, ATP-induced calcium, Fluo-8 fluorescence. AID 463079. 330,000 tested, 0.63% active;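 active = inhibition above that plate's mean sample inhibition plus 3 SD, cut at about 26% in these data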;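 also: 0% = ATP-challenged DMSO wells and 100% = DMSO wells without ATP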
#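 Test system: untransfected parental CHO cell line; also added: ATP stimulus; dosing: 5.6 µM, single dose; signal: calcium-sensitive Fluo-8 fluorescence; measure: percent inhibition of ATP-evoked calcium rise, normalized to controls; benchmarks: low control ATP plus DMSO, high control DMSO only; replication: one well per compound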
# OX1R antag-1 = antagonists of human orexin 1 receptor (OX1R). 330,000 tested, 1.8% active. OX1R-expressing cells, FRET antagonist read-out. inhibition, % at 6.6 µM. AID 485270; in the data active = inhibition mostly above about 38%, no sharp cut-off; inactive = mostly below about 40%;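 also: 0% = agonist challenge alone and 100% = reference antagonist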
# Target sequence (O43613 whole entry, looked up): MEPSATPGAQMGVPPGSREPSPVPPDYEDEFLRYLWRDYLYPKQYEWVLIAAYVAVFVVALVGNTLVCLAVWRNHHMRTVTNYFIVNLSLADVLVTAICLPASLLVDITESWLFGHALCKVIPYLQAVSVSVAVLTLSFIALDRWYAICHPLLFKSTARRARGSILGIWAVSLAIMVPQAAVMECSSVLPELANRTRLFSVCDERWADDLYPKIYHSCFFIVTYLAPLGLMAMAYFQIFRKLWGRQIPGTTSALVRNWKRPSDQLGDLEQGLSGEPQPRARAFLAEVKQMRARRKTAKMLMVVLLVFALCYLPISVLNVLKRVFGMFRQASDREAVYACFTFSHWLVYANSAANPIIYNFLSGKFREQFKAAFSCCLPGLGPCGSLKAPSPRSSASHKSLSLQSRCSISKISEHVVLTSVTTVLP
# OX1R antag-2 = blocks the human orexin 1 receptor | 330,000 tested, 0.43% active | inhibition, % at 5 µM | O43613 | CHO/OX1R cells, Fluo-8 calcium fluorescence, orexin A | AID 434989;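 active = inhibition above its plate's threshold, mean inhibition of all tested compounds on the plate plus 3 SD, cut at about 37% in these data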;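 also: 0% = orexin A challenge wells and 100% = SB-334867-A antagonist wells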
# TRPML3 ag = agonists of human TRPML3 channel | Q8TDD5 | AID 1448 | activation, % at 3 µM | HEK293 TRPML3-YFP, Fluo-8 calcium fluorescence; 100% = the carbachol control signal | 220,000 tested, 0.29% active;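 active = activation above its plate's cutoff, the mean activation of the plate's test wells plus 3 SD, cut at about 12% in these data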;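 also: 0% = DMSO only wells and 100% = carbachol wells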
#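 Material: TRPML3-YFP stable HEK293 cells | Dosing: One concentration, 3 µM nominal, 0.3% DMSO | Timing: 125 s total fluorescence read per well | Technique: Fluo-8 calcium dye fluorescence, ex 470-495, em 515-575 nm | Measure: Percent activation from peak-to-basal fluorescence ratio, scaled between DMSO and carbachol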
# GPR7 antag = antagonists of human GPR7 (neuropeptides B/W receptor 1) | AID 1861 | P48145 | inhibition, % at 4.4 µM | 290,000 tested, 1.1% active | GPR7-expressing cells, fluorescence antagonist assay; in the data active = inhibition above about 16%, passing the limit was not always enough;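 also: cells stimulated with the agonist NPW; 0% = agonist with vehicle and 100% = vehicle without agonist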
# * marks the source's active call; other numbers are inactive results; . = no result given. An excerpt weighted towards active compounds, which were near 3.2% of everything screened.
SMILES,TRPN1 ag,CHO parental Ca,OX1R antag-1,OX1R antag-2,TRPML3 ag,GPR7 antag
CN(C)S(=O)(=O)c1ccc(NC(=O)CN2C(=O)NC3(CCCC3)C2=O)cc1,.,5.8,4.6,8.3,.,-1.1
COc1ccc(OC)c(CCNC(=O)CCC(=O)N2CCOc3ccc(C)cc32)c1,.,-6.5,39.0*,-16.7,.,6.6
O=C(OCC(=O)N1CCCC1)c1ccc(Cl)c([N+](=O)[O-])c1,.,-2.0,65.0*,0.7,.,-2.1
O=C(Nc1nc2ccsc2c(=O)s1)c1ccco1,0.2,0.6,17.7,-0.5,0.1,-5.1
COc1cc(NC(=O)CSc2nc(C3CC3)nc3ccccc23)cc(OC)c1,.,-20.0,46.8*,-21.2,.,-5.3
O=[N+]([O-])c1cnn2cc(Br)cnc12,-0.1,2.1,73.8*,-14.2,1.5,0.6
CC(c1cccs1)N(C)Cc1nc(CCc2ccccc2)no1 (centres undefined),-1.2,-3.5,17.2,-17.8,-0.2,-12.2
CCS(=O)c1ccccc1C(=O)OCC(=O)Nc1ccc2ccccc2c1 (centres undefined),.,38.8*,8.7,-10.6,.,.
CNC(=O)c1ccsc1NC(=O)c1ccccc1,.,-4.9,43.3*,-7.8,.,.
O=S(=O)(/C(=C/c1ccc(C(F)(F)F)cc1)c1nc2ccccc2[nH]1)c1ccccc1,0.2,6.0,13.1,-2.6,2.1,26.1*
Cn1ccnc1SCC(=O)NC1(C#N)CCCCC1,.,9.9,14.1,2.9,.,.
O=c1[nH]c(=O)c2nnc(N/N=C\c3ccc(O)cc3)nc2[nH]1,1.2,-8.4,62.1*,-14.2,1.0,-0.8
S=C(NCCc1ccccc1)Nc1ccccc1Cl,0.6,18.7,19.5,3.3,0.3,1.1
CCOC(=O)C1=C(CC)Nc2ccccc2N=C1NC(=O)Nc1ccc(Cl)c(Cl)c1,0.8,63.7*,95.7*,64.4*,0.3,18.5
CN(CCCC(=O)NCc1ccc2c(c1)OCO2)S(=O)(=O)c1ccc([N+](=O)[O-])cc1,.,-0.4,66.3*,-12.8,.,13.7
O=[N+]([O-])c1ccc(Sc2cccc[n+]2[O-])c2nonc12,34.8*,.,.,.,14.4*,19.8*
Cc1ccnc(NS(=O)(=O)c2ccc(NS(=O)(=O)c3cc(Cl)ccc3Cl)cc2)n1,.,-9.8,14.9,-14.6,.,-1.9
COc1cccc(C(=O)Nc2nnc(S(=O)(=O)N(C)Cc3ccc(F)cc3)s2)c1,.,12.4,24.3,-13.3,.,7.1
Cc1ccc2nc3nc(NCC4CCCO4)c(C(=O)NC4CCCC4)cc3c(=O)n2c1 (centres undefined),0.2,-16.7,43.3,-19.2,1.0,-9.9
CC[C@@H](Nc1ncnc2c1oc1ccccc12)C(=O)O,1.0,98.8*,8.1,-3.0,0.9,-10.9
CCN(C(=O)COC(=O)c1ccc([N+](=O)[O-])o1)C1CCCCC1,.,0.6,29.3*,-5.2,.,.
O=C(NNS(=O)(=O)c1cc(Cl)cc(Cl)c1)c1sccc1-n1cccc1,-0.6,-25.4,69.4*,-0.5,-0.3,-10.0
CN(C)C1=NCCN1CCc1cccc(F)c1,.,9.7,23.6,-8.6,.,5.2
CC(=O)Nc1ccc(NC(=O)C(C)OC(=O)c2cc(S(=O)(=O)N3CCOCC3)ccc2Cl)cc1 (centres undefined),.,-15.8,7.1,-6.3,.,.
Cc1ccc(-c2nc3cccnc3s2)cc1NS(=O)(=O)c1cccs1,0.3,-14.3,40.6*,-13.6,-0.1,-20.9
SMILES,TRPN1 ag,CHO parental Ca,OX1R antag-1,OX1R antag-2,TRPML3 ag,GPR7 antag
CN(CCOC(=O)c1ccc2c(c1)OCCO2)C(C)(C)C,1.1,-17.5,16.0,-7.7,0.4,-4.6
CCCCCCc1cc2cc(C(N)=O)c(=N)oc2cc1O,-0.2,-7.1,55.5*,-21.5,0.8,-6.2
Cc1ccccc1C(=O)Nc1ccnn1C1CCN(C2CCSCC2)CC1,.,-5.0,16.5,-12.0,.,-4.9
Cc1ccc(S(=O)(=O)N(C)c2ccc(C(=O)NCc3ccccc3F)cc2)cc1,.,-7.3,13.1,-14.8,.,.
Cc1cc(Br)ccc1OCC(=O)N(Cc1nc(-c2ccccc2)no1)C(C)C,-0.6,-18.4,56.4*,37.5,0.2,-6.1
Cc1cc(F)ccc1NC(=O)c1cc(S(=O)(=O)N2CCc3ccccc32)cn1C,.,-10.1,15.3,2.9,.,7.3
C[C@H](NC(=O)N1CCn2c1nc1ccccc12)C(=O)NCc1ccc(F)cc1,.,-22.9,18.9,-16.6,.,-4.7
Cc1nnc(SCC(=O)N2CCc3ccccc32)s1,0.7,-12.0,2.6,-0.5,0.6,15.7*
O=C(CSc1nc(C2CC2)nc2ccccc12)Nc1ccccc1,.,-14.4,25.7,-8.4,.,-2.8
COCCCNC(=O)c1cc2c(=O)n3cc(C)ccc3nc2nc1NCC1CCCO1 (centres undefined),1.0,-12.6,104.8*,-16.2,1.0,-10.0
O=c1cc(/C=C/c2ccccc2)oc2c1ccc1ccccc12,0.5,-26.3,56.1*,-25.5,0.5,-7.8
CN(C)S(=O)(=O)c1ccc(Cl)c(NC(=O)CN2CCCCCC2)c1,0.0,7.0,17.4,-26.5,-0.2,7.3
COc1ccc(-n2c(=S)[nH]c3cc(C(=O)Nc4ccccc4OC)ccc3c2=O)cc1,1.2,-5.0,3.2,-6.4,0.1,-2.9
Cn1cccc1/C=C1\SC(=Nc2cccc(O)c2)NC1=O,1.6,-7.3,41.8*,-15.4,-0.1,-2.5
C=CCOn1c(=O)c(-c2ccc(OC)c(OC)c2)[n+]([O-])c2ccccc21,0.0,-7.5,61.3*,-32.9,0.3,-11.0
COc1ccc(C2=Nn3c([n+](C)c4ccccc43)SC2)cc1,1.2,-17.8,41.8*,-33.0,-0.1,-5.8
ClC(Cl)(c1nnnn1-c1ccccc1)c1nnnn1-c1ccccc1,2.9,92.7*,20.8,63.3*,4.2,0.7
COc1ccc(OCC(=O)Nc2cccc(NC(=O)COc3ccc(OC)cc3)n2)cc1,0.3,-13.6,17.1,-24.8,0.2,-2.3
CC1CN(S(=O)(=O)c2cc(C(=O)N(CCc3ccccc3)Cc3ccccc3)ccc2Cl)CC(C)O1 (centres undefined),.,-16.0,24.3,-27.3,.,.
CN(C)C(/C=C/Nc1cccc([N+](=O)[O-])c1)=C(C#N)C#N,2.2,-5.9,50.5*,5.4,0.5,-11.1
O=C(NC1CCCCC1)c1ccc([N+](=O)[O-])o1,.,6.5,39.0*,-19.8,.,7.5
COc1ccccc1NS(=O)(=O)c1ccc(C(=O)N2CCCC(C(F)(F)F)C2)cc1 (centres undefined),.,-9.5,15.8,8.6,.,.

# Screening results from PubChem.
